In ChEMBL document CHEMBL4257579, “Analogs of penfluridol as chemotherapeutic agents with reduced central nervous system activity” (Bioorg Med Chem Lett, 2018):

Assays:
[1] = target: T1, 5-hydroxytryptamine receptor 2B (Homo sapiens, UniProt P41595); experiment: Displacement of [3H]LSD from human 5-HT2B receptor expressed in HEK cells by radioligand binding assay relative to control; format: cell-based; parameters: concentration or dose not given beside the values; settings: concentration not given here
T1 sequence (P41595 whole entry): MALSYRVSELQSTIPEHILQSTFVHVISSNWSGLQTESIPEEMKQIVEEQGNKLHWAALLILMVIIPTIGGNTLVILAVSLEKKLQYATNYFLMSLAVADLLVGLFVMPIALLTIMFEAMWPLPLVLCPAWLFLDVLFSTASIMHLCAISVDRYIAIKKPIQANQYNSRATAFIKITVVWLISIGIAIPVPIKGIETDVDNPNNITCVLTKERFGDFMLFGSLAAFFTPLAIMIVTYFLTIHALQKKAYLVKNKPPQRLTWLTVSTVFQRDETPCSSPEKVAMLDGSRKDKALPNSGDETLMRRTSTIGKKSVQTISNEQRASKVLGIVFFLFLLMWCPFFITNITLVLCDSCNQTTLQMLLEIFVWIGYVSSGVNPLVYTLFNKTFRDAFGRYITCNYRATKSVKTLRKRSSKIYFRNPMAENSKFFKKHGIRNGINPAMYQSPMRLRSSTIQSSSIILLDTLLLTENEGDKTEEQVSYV

[2] = target: T2, Sodium-dependent noradrenaline transporter (Homo sapiens, UniProt P23975); experiment: Displacement of [3H]Nisoxetine from human NET expressed in HEK cells by radioligand binding assay; format: cell-based
T2 sequence (P23975 whole entry): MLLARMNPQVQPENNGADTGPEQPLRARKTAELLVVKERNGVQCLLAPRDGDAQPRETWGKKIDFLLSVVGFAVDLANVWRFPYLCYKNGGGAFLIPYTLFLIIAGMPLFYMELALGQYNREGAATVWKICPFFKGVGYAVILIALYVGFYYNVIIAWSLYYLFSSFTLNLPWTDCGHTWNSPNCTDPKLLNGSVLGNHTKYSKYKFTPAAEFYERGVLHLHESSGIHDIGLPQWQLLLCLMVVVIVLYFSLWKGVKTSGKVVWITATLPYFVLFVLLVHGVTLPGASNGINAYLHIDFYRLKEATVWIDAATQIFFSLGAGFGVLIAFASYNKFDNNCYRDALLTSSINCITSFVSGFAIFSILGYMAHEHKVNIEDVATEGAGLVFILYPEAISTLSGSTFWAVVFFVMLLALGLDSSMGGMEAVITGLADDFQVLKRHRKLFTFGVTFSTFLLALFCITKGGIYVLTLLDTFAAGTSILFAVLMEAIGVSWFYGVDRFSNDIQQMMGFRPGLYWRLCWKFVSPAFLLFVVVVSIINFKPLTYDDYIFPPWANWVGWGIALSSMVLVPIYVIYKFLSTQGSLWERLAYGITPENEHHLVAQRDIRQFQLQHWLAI

[3] = system: Lewis lung carcinoma cell line; experiment: Cytotoxicity against mouse LLC cells harboring […] assessed as reduction in cell viability after 72 hrs by MTT assay; format: functional, cell-based
Summary of the method: (§1)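 Cells exposed to compounds; viability read at 24, 48 and 72 h. Every experiment run in triplicate.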

[4] = target: T3, 5-hydroxytryptamine receptor 2C (Homo sapiens, UniProt P28335); experiment: Displacement of [3H]Mesulergine from human 5-HT2C receptor expressed in HEK293FlpIN cells by radioligand binding assay; format: cell-based
T3 sequence (P28335 whole entry): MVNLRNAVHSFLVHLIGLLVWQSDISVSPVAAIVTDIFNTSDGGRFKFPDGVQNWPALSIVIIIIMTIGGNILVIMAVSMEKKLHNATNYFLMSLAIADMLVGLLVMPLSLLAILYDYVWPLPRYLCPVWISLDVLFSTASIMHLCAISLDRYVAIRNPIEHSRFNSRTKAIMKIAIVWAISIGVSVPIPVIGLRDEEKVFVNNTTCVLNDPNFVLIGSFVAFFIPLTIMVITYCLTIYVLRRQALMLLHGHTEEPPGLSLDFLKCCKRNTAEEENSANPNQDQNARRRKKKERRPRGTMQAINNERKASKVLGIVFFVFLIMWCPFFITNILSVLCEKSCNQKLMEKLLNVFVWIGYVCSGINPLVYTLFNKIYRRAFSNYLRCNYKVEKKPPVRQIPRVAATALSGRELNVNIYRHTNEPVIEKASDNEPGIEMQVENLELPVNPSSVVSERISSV

D(1B) dopamine receptor [5] = target: T4, D(1B) dopamine receptor (Homo sapiens, UniProt P21918); experiment: Displacement of [3H]SCH23390 from human dopamine D5 receptor expressed in HEK293T cells by radioligand binding assay; format: cell-based
T4 sequence (P21918 whole entry): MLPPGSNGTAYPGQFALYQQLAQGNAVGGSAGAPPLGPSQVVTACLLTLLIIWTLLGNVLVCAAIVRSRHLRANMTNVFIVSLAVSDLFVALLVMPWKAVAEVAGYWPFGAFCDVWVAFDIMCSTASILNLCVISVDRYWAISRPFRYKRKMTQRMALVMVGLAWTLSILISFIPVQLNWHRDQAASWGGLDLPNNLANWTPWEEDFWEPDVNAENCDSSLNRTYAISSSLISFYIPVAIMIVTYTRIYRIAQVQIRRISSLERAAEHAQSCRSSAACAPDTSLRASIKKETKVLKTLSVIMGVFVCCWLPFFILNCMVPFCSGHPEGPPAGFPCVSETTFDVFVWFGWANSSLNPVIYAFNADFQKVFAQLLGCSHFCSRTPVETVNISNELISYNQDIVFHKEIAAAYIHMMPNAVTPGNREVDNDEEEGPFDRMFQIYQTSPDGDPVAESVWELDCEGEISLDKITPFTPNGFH

[6] = target: T5, D(4) dopamine receptor (Homo sapiens) (UniProt P21917); experiment: Displacement of [3H]N-methylspiperone from human dopamine D4 receptor by radioligand binding assay relative to control; parameters: concentration or dose not given beside the values; settings: concentration not given here
T5 sequence (whole entry): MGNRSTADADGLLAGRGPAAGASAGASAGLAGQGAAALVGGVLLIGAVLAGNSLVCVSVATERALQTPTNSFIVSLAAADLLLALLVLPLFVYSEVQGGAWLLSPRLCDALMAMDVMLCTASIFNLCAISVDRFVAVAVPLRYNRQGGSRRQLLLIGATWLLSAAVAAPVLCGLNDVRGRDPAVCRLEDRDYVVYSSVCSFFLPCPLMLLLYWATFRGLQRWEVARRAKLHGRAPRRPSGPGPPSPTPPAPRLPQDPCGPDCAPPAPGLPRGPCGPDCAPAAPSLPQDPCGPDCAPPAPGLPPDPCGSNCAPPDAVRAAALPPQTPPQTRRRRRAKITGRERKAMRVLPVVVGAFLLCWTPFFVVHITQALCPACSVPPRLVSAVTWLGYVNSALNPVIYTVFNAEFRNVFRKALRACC

D(1B) dopamine receptor [7] = target: T4, D(1B) dopamine receptor; experiment: Displacement of [3H]SCH23390 from human dopamine D5 receptor expressed in HEK293T cells by radioligand binding assay relative to control; format: cell-based; parameters: concentration or dose not given beside the values; settings: concentration not given here
[8] = target: 5-hydroxytryptamine receptor 6 (Homo sapiens, UniProt P50406); experiment: Displacement of [3H]LSD from human 5-HT6 receptor expressed in HEK cells by radioligand binding assay relative to control; format: cell-based; parameters: concentration or dose not given beside the values; settings: concentration not given here
Sequence of 5-hydroxytryptamine receptor 6 (P50406 whole entry): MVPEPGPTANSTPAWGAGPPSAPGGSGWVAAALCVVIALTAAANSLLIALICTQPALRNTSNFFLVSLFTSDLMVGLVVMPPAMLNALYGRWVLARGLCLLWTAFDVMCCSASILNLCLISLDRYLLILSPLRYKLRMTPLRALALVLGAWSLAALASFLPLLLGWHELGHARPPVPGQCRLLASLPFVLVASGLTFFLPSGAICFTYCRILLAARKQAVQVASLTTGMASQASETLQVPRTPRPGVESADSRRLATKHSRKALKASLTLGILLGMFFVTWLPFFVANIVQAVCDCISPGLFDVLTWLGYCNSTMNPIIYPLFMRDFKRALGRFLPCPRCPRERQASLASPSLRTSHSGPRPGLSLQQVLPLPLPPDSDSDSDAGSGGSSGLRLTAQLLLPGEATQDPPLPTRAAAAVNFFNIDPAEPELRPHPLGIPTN

[9] = target: Kappa-type opioid receptor (Homo sapiens, UniProt P41145); experiment: Displacement of [3H]U69593 from KOR (unknown origin) expressed in HEK cells by radioligand binding assay relative to control; format: cell-based; parameters: concentration or dose not given beside the values; settings: concentration not given here
Sequence of Kappa-type opioid receptor (P41145 whole entry): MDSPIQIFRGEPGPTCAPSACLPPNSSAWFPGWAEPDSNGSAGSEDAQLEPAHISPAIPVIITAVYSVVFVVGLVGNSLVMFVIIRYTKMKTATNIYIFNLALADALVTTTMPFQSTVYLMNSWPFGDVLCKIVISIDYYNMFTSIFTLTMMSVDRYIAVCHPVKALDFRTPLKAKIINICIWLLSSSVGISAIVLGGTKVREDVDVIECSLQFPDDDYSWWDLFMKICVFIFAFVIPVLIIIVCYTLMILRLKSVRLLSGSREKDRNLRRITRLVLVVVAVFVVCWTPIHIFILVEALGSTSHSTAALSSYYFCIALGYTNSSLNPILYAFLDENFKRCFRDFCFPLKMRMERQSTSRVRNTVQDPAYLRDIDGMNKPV

[10] = target: T1, 5-hydroxytryptamine receptor 2B; experiment: Displacement of [3H]LSD from human 5-HT2B receptor expressed in HEK cells by radioligand binding assay; format: cell-based
NIH3T3 = experiment: Cytotoxicity against mouse NIH/3T3 cells assessed as reduction in cell viability after 24 hrs by MTT assay; format: cell-based; settings: NIH3T3, 24 h; summary of the method: as §1
D(2) dopamine receptor [11] = target: T6, D(2) dopamine receptor (Homo sapiens, UniProt P14416); experiment: Displacement of [3H]N-methylspiperone from human dopamine D2 receptor expressed in stable fibroblast cells by radioligand binding assay relative to control; format: cell-based; parameters: concentration or dose not given beside the values; settings: concentration not given here
T6 sequence (P14416 whole entry): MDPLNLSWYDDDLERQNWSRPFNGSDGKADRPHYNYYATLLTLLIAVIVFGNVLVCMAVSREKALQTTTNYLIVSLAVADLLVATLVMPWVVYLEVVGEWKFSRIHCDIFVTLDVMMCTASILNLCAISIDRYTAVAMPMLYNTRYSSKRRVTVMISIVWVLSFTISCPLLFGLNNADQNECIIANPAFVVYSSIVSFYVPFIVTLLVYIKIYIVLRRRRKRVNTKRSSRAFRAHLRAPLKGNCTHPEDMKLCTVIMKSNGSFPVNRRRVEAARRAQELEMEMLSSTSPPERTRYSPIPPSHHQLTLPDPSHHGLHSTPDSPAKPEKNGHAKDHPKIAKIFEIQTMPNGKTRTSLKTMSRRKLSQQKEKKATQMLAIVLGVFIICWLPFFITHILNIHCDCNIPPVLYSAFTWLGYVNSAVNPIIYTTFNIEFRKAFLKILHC

[12] = target: T7, 5-hydroxytryptamine receptor 7 (Homo sapiens, UniProt P34969); experiment: Displacement of [3H]LSD from human 5-HT7A receptor expressed in HEK cells by radioligand binding assay relative to control; format: cell-based
T7 sequence (P34969 whole entry): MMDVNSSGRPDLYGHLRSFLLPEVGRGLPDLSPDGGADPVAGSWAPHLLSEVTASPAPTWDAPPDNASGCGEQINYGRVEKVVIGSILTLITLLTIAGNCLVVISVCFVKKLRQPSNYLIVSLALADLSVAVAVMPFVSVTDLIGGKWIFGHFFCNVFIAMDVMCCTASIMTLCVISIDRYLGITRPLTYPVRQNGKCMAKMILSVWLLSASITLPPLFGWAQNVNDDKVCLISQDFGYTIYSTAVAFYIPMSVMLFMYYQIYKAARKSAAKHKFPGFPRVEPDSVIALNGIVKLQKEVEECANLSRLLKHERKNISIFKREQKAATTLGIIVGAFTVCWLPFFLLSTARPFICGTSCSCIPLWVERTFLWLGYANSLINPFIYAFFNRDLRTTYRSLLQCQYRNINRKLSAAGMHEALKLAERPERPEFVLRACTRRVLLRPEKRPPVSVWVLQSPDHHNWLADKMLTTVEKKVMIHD

Mu-type opioid receptor [13] = target: T8, Mu-type opioid receptor (Homo sapiens, UniProt P35372); experiment: Displacement of [3H]DAMGO from human MOR expressed in HEK cells by radioligand binding assay relative to control; format: cell-based; parameters: concentration or dose not given beside the values; settings: concentration not given here
MDA-MB-231 [14] = experiment: Cytotoxicity against human MDA-MB-231 cells assessed as reduction in cell viability after 24 hrs by MTT assay; format: functional, cell-based; settings: MDA-MB-231, 24 h; summary of the method: as §1
Histamine H2 receptor = Histamine H2 receptor (Homo sapiens, UniProt P25021); experiment: Displacement of [3H]Cimetidine from human H2 receptor expressed in HEK cells by radioligand binding assay relative to control; format: cell-based; parameters: concentration or dose not given beside the values; settings: concentration not given here
Sequence of Histamine H2 receptor (P25021 whole entry): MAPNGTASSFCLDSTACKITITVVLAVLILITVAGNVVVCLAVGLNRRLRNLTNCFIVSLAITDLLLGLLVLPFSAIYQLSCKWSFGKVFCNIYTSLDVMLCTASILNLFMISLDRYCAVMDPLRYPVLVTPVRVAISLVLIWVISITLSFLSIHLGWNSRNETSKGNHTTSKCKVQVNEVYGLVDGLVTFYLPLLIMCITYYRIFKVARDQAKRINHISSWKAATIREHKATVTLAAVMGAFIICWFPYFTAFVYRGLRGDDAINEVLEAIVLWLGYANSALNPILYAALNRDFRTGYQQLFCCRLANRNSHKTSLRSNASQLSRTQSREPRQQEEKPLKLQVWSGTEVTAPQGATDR

Mu-type opioid receptor [15] = target: T8, Mu-type opioid receptor; experiment: Displacement of [3H]DAMGO from human MOR expressed in HEK cells by radioligand binding assay; format: cell-based
D(3) dopamine receptor [16] = target: T9, D(3) dopamine receptor (Homo sapiens, UniProt P35462); experiment: Displacement of [3H]N-methylspiperone from human dopamine D3 receptor expressed in HEK293T cells by radioligand binding assay; format: cell-based
T9 sequence (P35462 whole entry): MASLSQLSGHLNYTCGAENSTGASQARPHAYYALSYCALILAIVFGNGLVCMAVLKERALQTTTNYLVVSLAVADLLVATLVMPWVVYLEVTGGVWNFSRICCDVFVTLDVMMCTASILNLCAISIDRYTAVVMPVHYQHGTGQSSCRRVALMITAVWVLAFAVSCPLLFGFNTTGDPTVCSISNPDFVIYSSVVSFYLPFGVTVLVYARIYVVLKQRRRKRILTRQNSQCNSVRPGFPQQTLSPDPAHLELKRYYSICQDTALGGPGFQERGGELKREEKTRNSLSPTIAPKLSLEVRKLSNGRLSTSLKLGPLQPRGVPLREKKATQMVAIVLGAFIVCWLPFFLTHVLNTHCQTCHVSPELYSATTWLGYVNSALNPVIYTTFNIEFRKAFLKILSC

[17] = target: Delta-type opioid receptor (Homo sapiens, UniProt P41143); experiment: Displacement of [3H]DADLE from human DOR expressed in HEK cells by radioligand binding assay; format: cell-based
Sequence of Delta-type opioid receptor (P41143 whole entry): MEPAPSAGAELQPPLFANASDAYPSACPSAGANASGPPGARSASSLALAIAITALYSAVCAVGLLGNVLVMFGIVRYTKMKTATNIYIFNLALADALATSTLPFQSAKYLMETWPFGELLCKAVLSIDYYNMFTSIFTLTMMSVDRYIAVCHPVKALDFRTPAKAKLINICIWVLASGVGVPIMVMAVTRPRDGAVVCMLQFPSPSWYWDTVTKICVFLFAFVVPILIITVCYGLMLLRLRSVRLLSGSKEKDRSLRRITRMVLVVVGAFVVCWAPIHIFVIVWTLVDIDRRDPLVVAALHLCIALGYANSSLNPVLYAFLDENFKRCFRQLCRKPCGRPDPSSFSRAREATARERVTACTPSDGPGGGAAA

[18] = target: T10, 5-hydroxytryptamine receptor 2C (Homo sapiens) (UniProt P28335); experiment: Displacement of [3H]Mesulergine from human 5-HT2C receptor expressed in HEK293FlpIN cells by radioligand binding assay relative to control; format: cell-based; parameters: concentration or dose not given beside the values; settings: concentration not given here
T10 sequence (whole entry): T3 sequence (P28335 whole entry)

[19] = target: 5-hydroxytryptamine receptor 1D (Homo sapiens, UniProt P28221); experiment: Displacement of [3H]5-CT from human 5-HT1D receptor expressed in HEK293T cells by radioligand binding assay relative to control; format: cell-based; parameters: concentration or dose not given beside the values; settings: concentration not given here
Sequence of 5-hydroxytryptamine receptor 1D (P28221 whole entry): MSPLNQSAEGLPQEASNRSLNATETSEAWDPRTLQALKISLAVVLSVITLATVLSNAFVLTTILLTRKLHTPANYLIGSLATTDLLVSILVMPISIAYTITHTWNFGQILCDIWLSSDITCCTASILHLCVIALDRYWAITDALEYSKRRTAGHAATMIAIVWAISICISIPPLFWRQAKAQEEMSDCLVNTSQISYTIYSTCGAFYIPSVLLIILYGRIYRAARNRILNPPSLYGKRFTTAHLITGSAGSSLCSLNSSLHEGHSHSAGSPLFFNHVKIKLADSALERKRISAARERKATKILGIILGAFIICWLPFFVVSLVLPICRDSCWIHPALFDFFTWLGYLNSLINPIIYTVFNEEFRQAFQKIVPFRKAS

D(2) dopamine receptor [20] = target: T6, D(2) dopamine receptor; experiment: Displacement of [3H]N-methylspiperone from human dopamine D2 receptor expressed in stable fibroblast cells by radioligand binding assay; format: cell-based
D(3) dopamine receptor [21] = target: T9, D(3) dopamine receptor; experiment: Displacement of [3H]N-methylspiperone from human dopamine D3 receptor expressed in HEK293T cells by radioligand binding assay relative to control; format: cell-based; parameters: concentration or dose not given beside the values; settings: concentration not given here
MDA-MB-231 [22] = experiment: Cytotoxicity against human MDA-MB-231 cells assessed as reduction in cell viability after 48 hrs by MTT assay; format: functional, cell-based; settings: MDA-MB-231, 48 h; summary of the method: as §1
[23] = target: T7, 5-hydroxytryptamine receptor 7; experiment: Displacement of [3H]LSD from human 5-HT7A receptor expressed in HEK cells by radioligand binding assay; format: cell-based
[24] = target: T2, Sodium-dependent noradrenaline transporter; experiment: Displacement of [3H]Nisoxetine from human NET expressed in HEK cells by radioligand binding assay relative to control; format: cell-based
[25] = target: Sodium-dependent serotonin transporter (Homo sapiens, UniProt P31645); experiment: Displacement of [3H]Citalopram from human SERT expressed in HEK cells by radioligand binding assay relative to control; format: cell-based
D(4) dopamine receptor = target: T11, D(4) dopamine receptor (Homo sapiens, UniProt P21917); experiment: Displacement of [3H]N-methylspiperone from human dopamine D4 receptor by radioligand binding assay
T11 sequence (P21917 whole entry): T5 sequence (whole entry)

Compound	inhibition [1]	IC50 [3]	Ki [4]	inhibition [6]	inhibition [8]	inhibition [9]	Ki ([10]; read-out: Ki)	IC50 (NIH3T3)	inhibition (D(2) dopamine receptor [11])	inhibition (INH) [12]	inhibition (Mu-type opioid receptor [13])	IC50 (MDA-MB-231 [14])	Ki (Mu-type opioid receptor [15])	Ki (D(3) dopamine receptor [16])	inhibition [18]	inhibition [19]	Ki (D(2) dopamine receptor [20])	inhibition (D(3) dopamine receptor [21])	IC50 (MDA-MB-231 [22])	Ki [23]	also measured
OC1(c2ccc(Cl)c(C(F)(F)F)c2)CCN(CCCC(c2ccc(F)cc2)c2ccc(F)cc2)CC1 [PENFLURIDOL]	97.3%	4300 nM	881 nM	77.6%	96%	94.6%	184 nM	6030 nM	71.5%	98.4%	87%	6100 nM	867 nM	136 nM	95.3%	91.3%	159 nM	98.2%	5000 nM	280 nM	Ki [2]: 588 nM; Ki (D(1B) dopamine receptor [5]): 125 nM; inhibition (D(1B) dopamine receptor [7]): 82.9%; inhibition (Histamine H2 receptor): 98.4%; Ki ([17]; read-out: Ki): 1710 nM; inhibition (INH) [24]: 86.2%; inhibition (INH) [25]: 92.7%
OC1(c2ccc(Cl)c(C(F)(F)F)c2)CCN(CCCC=C(c2ccc(F)cc2)c2ccc(F)cc2)CC1	91.8%	11200 nM	1600 nM	87.8%	54.4%	80.9%	2200 nM	37200 nM	87.3%	78.8%	90.6%	23900 nM	328 nM	552 nM	77.2%	–	317 nM	87.1%	14900 nM	10000 nM	Ki (D(4) dopamine receptor): 1640 nM; inhibition (Histamine H2 receptor): 82.6%
COc1ccc(N(CCCCN2CCC(O)(c3ccc(Cl)c(C(F)(F)F)c3)CC2)c2ccc(OC)cc2)cc1	77.5%	2700 to 6100 nM	740 nM	73%	50%	65.8%	729 nM	8700 nM	60%	55.2%	76.8%	8100 nM	8250 nM	437 nM	72.6%	78.8%	417 nM	65.1%	7100 nM	949 nM	Ki [2]: 1440 nM; Ki (D(1B) dopamine receptor [5]): 623 nM; Ki (D(4) dopamine receptor): 459 nM; inhibition (D(1B) dopamine receptor [7]): 83.5%; Ki ([17]; read-out: Ki): 10000 nM; inhibition (INH) [24]: 86.4%; inhibition (INH) [25]: 94%
OC1(c2ccc(Cl)c(C(F)(F)F)c2)CCN(CCCN(c2ccc(F)cc2)c2ccc(F)cc2)CC1	95.5%	4100 nM	402 nM	76.5%	86.4%	69.8%	177 nM	6800 nM	66.4%	85.9%	97.4%	6700 nM	902 nM	474 nM	86.7%	80.7%	148 nM	94.4%	5000 nM	1570 nM	Ki [2]: 902 nM; Ki (D(1B) dopamine receptor [5]): 437 nM; Ki (D(4) dopamine receptor): 25 nM; inhibition (D(1B) dopamine receptor [7]): 100%; inhibition (Histamine H2 receptor): 98.3%; Ki ([17]; read-out: Ki): 1560 nM; inhibition (INH) [24]: 97.4%; inhibition (INH) [25]: 82.5%
OC1(c2ccc(Cl)c(C(F)(F)F)c2)CCN(CCCCC(c2ccc(F)cc2)c2ccc(F)cc2)CC1	93.3%	4200 nM	1710 nM	96.9%	80%	96%	423 nM	6500 nM	99.2%	84.9%	89%	5300 nM	356 nM	209 nM	89%	79.3%	194 nM	95.7%	5700 nM	969 nM	Ki [2]: 77 nM; Ki (D(1B) dopamine receptor [5]): 529 nM; Ki (D(4) dopamine receptor): 385 nM; inhibition (D(1B) dopamine receptor [7]): 88.2%; inhibition (Histamine H2 receptor): 94%; Ki ([17]; read-out: Ki): 1410 nM; inhibition (INH) [24]: 98.3%; inhibition (INH) [25]: 92.5%
OC1(c2ccc(Cl)c(C(F)(F)F)c2)CCN(CCCCN(c2ccc(F)cc2)c2ccc(F)cc2)CC1	82.4%	8200 nM	1130 nM	86.1%	68%	70.3%	509 nM	12100 nM	65.8%	57.1%	61.5%	11300 nM	10000 nM	782 nM	77.5%	70.6%	550 nM	82.5%	11500 nM	812 nM	Ki [2]: 458 nM; Ki (D(1B) dopamine receptor [5]): 744 nM; Ki (D(4) dopamine receptor): 10000 nM; inhibition (D(1B) dopamine receptor [7]): 84.6%; Ki ([17]; read-out: Ki): 10000 nM; inhibition (INH) [24]: 88.2%; inhibition (INH) [25]: 72.7%
OC1(c2ccc(Cl)c(C(F)(F)F)c2)CCN(CCCCCc2ccc(F)cc2)CC1	–	8200 to 9800 nM	2550 nM	89.2%	24.7%	78.3%	–	13200 nM	81.8%	75.9%	86.2%	19400 nM	536 nM	–	57.7%	50%	460 nM	77.8%	11900 nM	1120 nM	Ki (D(4) dopamine receptor): 132 nM; Ki [10]: Not Active; inhibition (Histamine H2 receptor): 69.2%; Ki [17]: Not Active
